Values joined by “and” are separate entries in the source; they are usually repeats but may differ in a detail not shown here. Identical values can stand only once.
Test system: U2OS
Test: Multiplex assay against U2OS
Assay type: toxicity, cell-based
Conditions: human
Procedure, shortened: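 Live cells carried four stains from seeding: Hoechst33342, BioTracker Green Microtubule Cytoskeleton Dye, MitoTracker Red and Annexin V Alexa Fluor 680. They were imaged on a CQ1 microscope at 37°C and 5% CO2 after compound addition. Using CellPathfinder machine-learning gating, cells were split into Hoechst high-intensity objects or normal cells, normal cells into healthy, pyknosed or fragmented nuclei, and pyknosed cells into mitotic or apoptotic; tubulin, mitochondrial-mass and membrane-permeability phenotypes are per cents of healthy-nucleus cells.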

[1] = 12 h, 1 µM, compound concentration 1 uM
[2] = 12 h, 10 µM, compound concentration 10 uM
[3] = 24 h, 1 µM, compound concentration 1 uM
[4] = 24 h, 10 µM, compound concentration 10 uM
[5] = 48 h, 1 µM, compound concentration 1 uM
[6] = 48 h, 10 µM, compound concentration 10 uM

Cc1cc(C)c(NC(=O)C2CC3CCC2C3)c(C)c1 (stereo not given)
Population Apoptotic (%) [1]: 35.29% | Population Fragmented Nuclei (%) [1]: 2.08% and 2.72% | Population Healthy Nuclei (%) [1]: 89.09% and 88.04% | Population Hoechst High Intensity Objects (%) [1]: 0% | Population Membrane Permeable-Phenotype (%) [1]: 1.75% and 1.23% | Population Mitochondria Different-Phenotype (%) [1]: 0.29% and 4.94% | Population Mitotic Cells (%) [1]: 64.71% | Population Normal (%) [1]: 100% | Population Pyknosed Nuclei (%) [1]: 8.83% and 9.24% | Population Tubulin-Different-Phenotype (%) [1]: 2.04% and 0% | Total Cell Count [1]: 385 and 184 | Population Apoptotic (%) [2]: 50% and 36% | Population Fragmented Nuclei (%) [2]: 2.53% and 4.4% | Population Healthy Nuclei (%) [2]: 88.71% and 79.87% | Population Hoechst High Intensity Objects (%) [2]: 0% | Population Membrane Permeable-Phenotype (%) [2]: 1.56% and 2.36% | Population Mitochondria Different-Phenotype (%) [2]: 0.26% and 8.66% | Population Mitotic Cells (%) [2]: 50% and 64% | Population Normal (%) [2]: 100% | Population Pyknosed Nuclei (%) [2]: 8.76% and 15.72% | Population Tubulin-Different-Phenotype (%) [2]: 0.52% and 1.57% | Total Cell Count [2]: 434 and 159 | Population Apoptotic (%) [3]: 42.86% and 36% | Population Fragmented Nuclei (%) [3]: 2.11% and 1.27% | Population Healthy Nuclei (%) [3]: 84.48% and 88.19% | Population Hoechst High Intensity Objects (%) [3]: 0.19% and 0% | Population Membrane Permeable-Phenotype (%) [3]: 1.36% and 1.91% | Population Mitochondria Different-Phenotype (%) [3]: 0.23% and 2.39% | Population Mitotic Cells (%) [3]: 57.14% and 64% | Population Normal (%) [3]: 99.81% and 100% | Population Pyknosed Nuclei (%) [3]: 13.41% and 10.55% | Population Tubulin-Different-Phenotype (%) [3]: 0.91% and 0% | Total Cell Count [3]: 523 and 237 | Population Apoptotic (%) [4]: 34.38% and 46.43% | Population Fragmented Nuclei (%) [4]: 2.9% and 2.49% | Population Healthy Nuclei (%) [4]: 86.2% and 83.58% | Population Hoechst High Intensity Objects (%) [4]: 0.17% and 0% | Population Membrane Permeable-Phenotype (%) [4]: 1.19% | Population Mitochondria Different-Phenotype (%) [4]: 0.4% and 3.57% | Population Mitotic Cells (%) [4]: 65.62% and 53.57% | Population Normal (%) [4]: 99.83% and 100% | Population Pyknosed Nuclei (%) [4]: 10.9% and 13.93% | Population Tubulin-Different-Phenotype (%) [4]: 0.79% and 2.38% | Total Cell Count [4]: 588 and 201 | Population Apoptotic (%) [5]: 45% and 48.57% | Population Fragmented Nuclei (%) [5]: 2.82% and 2% | Population Healthy Nuclei (%) [5]: 88.83% and 89.25% | Population Hoechst High Intensity Objects (%) [5]: 0% | Population Membrane Permeable-Phenotype (%) [5]: 2% and 1.96% | Population Mitochondria Different-Phenotype (%) [5]: 0.12% and 3.08% | Population Mitotic Cells (%) [5]: 55% and 51.43% | Population Normal (%) [5]: 100% | Population Pyknosed Nuclei (%) [5]: 8.35% and 8.75% | Population Tubulin-Different-Phenotype (%) [5]: 1.53% and 0.28% | Total Cell Count [5]: 958 and 400 | Population Apoptotic (%) [6]: 38.02% and 53.12% | Population Fragmented Nuclei (%) [6]: 3.32% and 3.75% | Population Healthy Nuclei (%) [6]: 86.1% and 87.03% | Population Hoechst High Intensity Objects (%) [6]: 0% | Population Membrane Permeable-Phenotype (%) [6]: 1.52% and 2.32% | Population Mitochondria Different-Phenotype (%) [6]: 0.1% and 3.97% | Population Mitotic Cells (%) [6]: 61.98% and 46.88% | Population Normal (%) [6]: 100% | Population Pyknosed Nuclei (%) [6]: 10.58% and 9.22% | Population Tubulin-Different-Phenotype (%) [6]: 1.22% and 1.99%

O=C1CSC(=O)N1C(CCc1ccncc1)COc1ccc(-c2cccc([N+](=O)[O-])c2)cc1 (stereo not given)
Population Apoptotic (%) [1]: 46.67% and 30.43% | Population Fragmented Nuclei (%) [1]: 1.68% and 1.25% | Population Healthy Nuclei (%) [1]: 91.11% and 84.38% | Population Hoechst High Intensity Objects (%) [1]: 0% and 0.62% | Population Membrane Permeable-Phenotype (%) [1]: 0.26% and 4.44% | Population Mitochondria Different-Phenotype (%) [1]: 0.26% and 9.63% | Population Mitotic Cells (%) [1]: 53.33% and 69.57% | Population Normal (%) [1]: 100% and 99.38% | Population Pyknosed Nuclei (%) [1]: 7.21% and 14.37% | Population Tubulin-Different-Phenotype (%) [1]: 1.58% and 2.22% | Total Cell Count [1]: 416 and 161 | Population Apoptotic (%) [2]: 42.24% and 24.39% | Population Fragmented Nuclei (%) [2]: 2.2% and 3.42% | Population Healthy Nuclei (%) [2]: 69.51% and 68.49% | Population Hoechst High Intensity Objects (%) [2]: 0.24% and 0% | Population Membrane Permeable-Phenotype (%) [2]: 53.68% and 77% | Population Mitochondria Different-Phenotype (%) [2]: 42.11% and 86% | Population Mitotic Cells (%) [2]: 57.76% and 75.61% | Population Normal (%) [2]: 99.76% and 100% | Population Pyknosed Nuclei (%) [2]: 28.29% and 28.08% | Population Tubulin-Different-Phenotype (%) [2]: 96.84% and 85% | Total Cell Count [2]: 411 and 146 | Population Apoptotic (%) [3]: 40.38% and 40% | Population Fragmented Nuclei (%) [3]: 0.93% and 1.52% | Population Healthy Nuclei (%) [3]: 89.44% and 80.81% | Population Hoechst High Intensity Objects (%) [3]: 0.18% and 0% | Population Membrane Permeable-Phenotype (%) [3]: 0.62% and 1.88% | Population Mitochondria Different-Phenotype (%) [3]: 0.41% and 10% | Population Mitotic Cells (%) [3]: 59.62% and 60% | Population Normal (%) [3]: 99.82% and 100% | Population Pyknosed Nuclei (%) [3]: 9.63% and 17.68% | Population Tubulin-Different-Phenotype (%) [3]: 1.45% and 0.62% | Total Cell Count [3]: 541 and 198 | Population Apoptotic (%) [4]: 50% and 31.58% | Population Fragmented Nuclei (%) [4]: 2.96% and 3.38% | Population Healthy Nuclei (%) [4]: 68.34% and 70.95% | Population Hoechst High Intensity Objects (%) [4]: 0.23% and 0% | Population Membrane Permeable-Phenotype (%) [4]: 43% and 73.33% | Population Mitotic Cells (%) [4]: 50% and 68.42% | Population Normal (%) [4]: 99.77% and 100% | Population Pyknosed Nuclei (%) [4]: 28.7% and 25.68% | Population Tubulin-Different-Phenotype (%) [4]: 96.67% and 89.52% | Total Cell Count [4]: 440 and 148 | Population Apoptotic (%) [5]: 43.9% and 44.68% | Population Fragmented Nuclei (%) [5]: 2.54% and 3.2% | Population Healthy Nuclei (%) [5]: 89.11% and 83.14% | Population Hoechst High Intensity Objects (%) [5]: 0% | Population Membrane Permeable-Phenotype (%) [5]: 1.6% and 1.75% | Population Mitochondria Different-Phenotype (%) [5]: 0.34% and 6.64% | Population Mitotic Cells (%) [5]: 56.1% and 55.32% | Population Normal (%) [5]: 100% | Population Pyknosed Nuclei (%) [5]: 8.34% and 13.66% | Population Tubulin-Different-Phenotype (%) [5]: 1.94% and 1.75% | Total Cell Count [5]: 983 and 344 | Population Apoptotic (%) [6]: 60.54% and 58.93% | Population Fragmented Nuclei (%) [6]: 4.41% and 4.12% | Population Healthy Nuclei (%) [6]: 68.57% and 62.94% | Population Hoechst High Intensity Objects (%) [6]: 0.18% and 0% | Population Membrane Permeable-Phenotype (%) [6]: 31.1% and 67.29% | Population Mitotic Cells (%) [6]: 39.46% and 41.07% | Population Normal (%) [6]: 99.82% and 100% | Population Pyknosed Nuclei (%) [6]: 27.02% and 32.94% | Population Tubulin-Different-Phenotype (%) [6]: 82.84% and 74.77%

Cn1ncnc1COc1nn2c(-c3cc(F)ccc3F)nnc2cc1C(C)(C)C
Population Apoptotic (%) [1]: 55.26% and 53.85% | Population Fragmented Nuclei (%) [1]: 0.89% and 4.24% | Population Healthy Nuclei (%) [1]: 90.6% and 80% | Population Hoechst High Intensity Objects (%) [1]: 0% | Population Mitochondria Different-Phenotype (%) [1]: 0% and 7.58% | Population Mitotic Cells (%) [1]: 44.74% and 46.15% | Population Normal (%) [1]: 100% | Population Pyknosed Nuclei (%) [1]: 8.5% and 15.76% | Population Tubulin-Different-Phenotype (%) [1]: 1.23% and 0.76% | Total Cell Count [1]: 447 and 165 | Population Apoptotic (%) [2]: 36.84% and 41.18% | Population Fragmented Nuclei (%) [2]: 1.2% and 0.65% | Population Healthy Nuclei (%) [2]: 87.43% and 88.24% | Population Hoechst High Intensity Objects (%) [2]: 0% | Population Mitotic Cells (%) [2]: 63.16% and 58.82% | Population Normal (%) [2]: 100% | Population Pyknosed Nuclei (%) [2]: 11.38% and 11.11% | Population Tubulin-Different-Phenotype (%) [2]: 1.71% and 1.48% | Total Cell Count [2]: 334 and 153 | Population Apoptotic (%) [3]: 33.9% and 52.63% | Population Fragmented Nuclei (%) [3]: 0.96% and 3.02% | Population Healthy Nuclei (%) [3]: 89.63% and 77.89% | Population Hoechst High Intensity Objects (%) [3]: 0% | Population Mitochondria Different-Phenotype (%) [3]: 0% and 7.74% | Population Mitotic Cells (%) [3]: 66.1% and 47.37% | Population Normal (%) [3]: 100% | Population Pyknosed Nuclei (%) [3]: 9.41% and 19.1% | Population Tubulin-Different-Phenotype (%) [3]: 0.53% and 0.65% | Population Apoptotic (%) [4]: 30.77% and 47.83% | Population Fragmented Nuclei (%) [4]: 1.81% and 3.66% | Population Healthy Nuclei (%) [4]: 86.39% and 84.29% | Population Hoechst High Intensity Objects (%) [4]: 0% and 0.52% | Population Mitochondria Different-Phenotype (%) [4]: 0% and 3.73% | Population Mitotic Cells (%) [4]: 69.23% and 52.17% | Population Normal (%) [4]: 100% and 99.48% | Population Pyknosed Nuclei (%) [4]: 11.79% and 12.04% | Population Tubulin-Different-Phenotype (%) [4]: 2.62% and 1.24% | Total Cell Count [4]: 441 and 192 | Population Apoptotic (%) [5]: 43.96% and 63.41% | Population Fragmented Nuclei (%) [5]: 3.06% and 2.48% | Population Healthy Nuclei (%) [5]: 88.51% and 84.83% | Population Hoechst High Intensity Objects (%) [5]: 0% and 0.31% | Population Mitochondria Different-Phenotype (%) [5]: 0% and 6.93% | Population Mitotic Cells (%) [5]: 56.04% and 36.59% | Population Normal (%) [5]: 100% and 99.69% | Population Pyknosed Nuclei (%) [5]: 8.43% and 12.69% | Population Tubulin-Different-Phenotype (%) [5]: 1.05% and 0.73% | Population Apoptotic (%) [6]: 56.04% and 51.22% | Population Fragmented Nuclei (%) [6]: 2.31% and 1.96% | Population Healthy Nuclei (%) [6]: 87.15% and 84.64% | Population Hoechst High Intensity Objects (%) [6]: 0% | Population Mitochondria Different-Phenotype (%) [6]: 0.13% and 5.41% | Population Mitotic Cells (%) [6]: 43.96% and 48.78% | Population Normal (%) [6]: 100% | Population Pyknosed Nuclei (%) [6]: 10.53% and 13.4% | Population Tubulin-Different-Phenotype (%) [6]: 1.86% and 1.54% | Total Cell Count [6]: 864 and 306

From ChEMBL document CHEMBL5724801, “EUbOPEN Chemogenomics Library - Multiplex” (2024)
